tested on: Hepatitis C virus; assay: Antiviral activity against HCV genotype 1b harboring D168A mutant infected in human Huh7 cells incubated for 96 hrs by luciferase assay; assay type: functional, organism-based, Hepacivirus hominis; details: subtype 1b, Huh-7, 96 h
Outline: (§1)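 Con1 (GT-1b) luciferase reporter replicon carrying the H77 (GT-1a) NS3 protease region, with the mutation introduced by megaprimer site-directed mutagenesis. Cured Huh7 cells were grown in DMEM with 10% heat-inactivated FBS and 0.1 mM non-essential amino acids, electroporated with replicon RNA transcripts, and kept with serially diluted inhibitor. EC50 was taken directly from the inhibition curves.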

**Q.** Which EC50 does the source give for `COc1ccc2nc(C)c(O[C@@H]3C[C@H]4C(=O)N[C@]5(C(=O)NS(=O)(=O)C6(C)CC6)C[C@H]5/C=C/CCCCC[C@H](NC(=O)OC5CC(F)(F)C5)C(=O)N4C3)nc2c1` here?
**A.** 4.1 nM

**Q.** Which EC50 does the source give for `CCc1nc2ccc(OC)cc2nc1O[C@@H]1C[C@H]2C(=O)N[C@]3(C(=O)NS(=O)(=O)C4CC4)C[C@H]3/C=C/CCCCC[C@H](NC(=O)OC(C)(C)C)C(=O)N2C1` here?
**A.** 6.3 nM

**Q.** With `COc1ccc2nc(O[C@@H]3C[C@H]4C(=O)N[C@]5(C(=O)NS(=O)(=O)C6(C)CC6)C[C@H]5/C=C/CCCCC[C@H](NC(=O)OC5C[C@@H]6C[C@@H]6C5)C(=O)N4C3)c(C(F)(F)F)nc2c1` (stereo not given in full) as the compound, how does the EC50 read?
**A.** 2.1 nM

**Q.** With `COc1ccc2nc(C)c(O[C@@H]3C[C@H]4C(=O)N[C@]5(C(=O)NS(=O)(=O)C6(C)CC6)C[C@H]5/C=C/CCCCC[C@H](NC(=O)O[C@H](C)C5CC5)C(=O)N4C3)nc2c1` as the compound, how does the EC50 read?
**A.** 3.7 nM

**Q.** Which EC50 does the source give for `COc1ccc2nc(O[C@@H]3C[C@H]4C(=O)N[C@]5(C(=O)NS(=O)(=O)C6(C)CC6)C[C@H]5/C=C/CCCCC[C@H](NC(=O)OC5(C)CC5)C(=O)N4C3)c(C(F)(F)F)nc2c1` here?
**A.** 14 nM

**Q.** `COc1ccc2nc(O[C@@H]3C[C@H]4C(=O)N[C@]5(C(=O)NS(=O)(=O)C6(C)CC6)C[C@H]5/C=C/CCCCC[C@H](NC(=O)OC5CC(F)(F)C5)C(=O)N4C3)c(C(F)(F)F)nc2c1` was tested. Which EC50 did it give?
**A.** 6.9 nM

molecular target: T1, Hepatitis C virus serine protease, NS3/NS4A (Hepatitis C virus, UniProt A3EZI9+D2K2A8); assay: Inhibition of HCV GT-3a NS3/4a protease using Ac-DE-D(Edans)-EE-Abu-c-[COO]-AS-K(Dabcy1)-NH2 preincubated for 1 hr followed by substrate addition; assay type: protein-complex assay, Hepatitis C virus subtype 3a; details: not given

**Q.** Which Ki does the source give for `COc1ccc2nc(O[C@@H]3C[C@H]4C(=O)N[C@]5(C(=O)NS(=O)(=O)C6(C)CC6)C[C@H]5/C=C/CCCCC[C@H](NC(=O)OC5C[C@@H]6C[C@@H]6C5)C(=O)N4C3)c(C(F)(F)F)nc2c1` (stereo not given in full) here?
**A.** 170 nM

molecular target: T1, Hepatitis C virus serine protease, NS3/NS4A; assay: Inhibition of HCV GT-1a NS3/4a protease using Ac-DE-D(Edans)-EE-Abu-c-[COO]-AS-K(Dabcy1)-NH2 preincubated for 1 hr followed by substrate addition; assay type: protein complex, Hepatitis C virus subtype 1a; details: not given

**Q.** `COc1ccc2nc(C)c(O[C@@H]3C[C@H]4C(=O)N[C@]5(C(=O)NS(=O)(=O)C6(C)CC6)C[C@H]5/C=C/CCCCC[C@H](NC(=O)OC(C)C)C(=O)N4C3)nc2c1` was tested. Which Ki did it give?
**A.** 2.1 nM

**Q.** Which Ki does the source give for `COc1ccc2nc(C)c(O[C@@H]3C[C@H]4C(=O)N[C@]5(C(=O)NS(=O)(=O)C6(C)CC6)C[C@H]5/C=C/CCCCC[C@H](NC(=O)O[C@@H](C)C(F)(F)F)C(=O)N4C3)nc2c1` here?
**A.** 0.7 nM

**Q.** `COc1ccc2nc(C)c(O[C@@H]3C[C@H]4C(=O)N[C@]5(C(=O)NS(=O)(=O)C6(C)CC6)C[C@H]5/C=C/CCCCC[C@H](NC(=O)OC5CC(F)(F)C5)C(=O)N4C3)nc2c1` was tested. Which Ki did it give?
**A.** 0.6 nM

**Q.** With `COc1ccc2nc(O[C@@H]3C[C@H]4C(=O)N[C@]5(C(=O)NS(=O)(=O)C6(C)CC6)C[C@H]5/C=C/CCCCC[C@H](NC(=O)OC5C[C@@H]6C[C@@H]6C5)C(=O)N4C3)c(C(F)(F)F)nc2c1` (stereo not given in full) as the compound, how does the Ki read?
**A.** 0.2 nM

**Q.** Which Ki does the source give for `COc1ccc2nc(C)c(O[C@@H]3C[C@H]4C(=O)N[C@]5(C(=O)NS(=O)(=O)C6(C)CC6)C[C@H]5/C=C/CCCCC[C@H](NC(=O)O[C@H](C)C5CC5)C(=O)N4C3)nc2c1` here?
**A.** 1.5 nM

**Q.** With `COc1ccc2nc(O[C@@H]3C[C@H]4C(=O)N[C@]5(C(=O)NS(=O)(=O)C6(C)CC6)C[C@H]5/C=C/CCCCC[C@H](NC(=O)OC5(C)CC5)C(=O)N4C3)c(C(F)(F)F)nc2c1` as the compound, how does the Ki read?
**A.** 11 nM

**Q.** `COc1ccc2nc(O[C@@H]3C[C@H]4C(=O)N[C@]5(C(=O)NS(=O)(=O)C6(C)CC6)C[C@H]5/C=C/CCCCC[C@H](NC(=O)OC5CC(F)(F)C5)C(=O)N4C3)c(C(F)(F)F)nc2c1` was tested. Which Ki did it give?
**A.** 11 nM

tested on: Hepatitis C virus; assay: Antiviral activity against HCV genotype 1b infected in human Huh7 cells incubated for 96 hrs by luciferase assay; assay type: functional, organism-based, Hepacivirus hominis; details: Huh-7, 96 h
Outline: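 Con1 (GT-1b) luciferase reporter replicon carrying the H77 (GT-1a) NS3 protease region, either WT or with A156T or D168A introduced by megaprimer mutagenesis. Cured Huh7 cells grown in DMEM with 10% heat-inactivated FBS and 0.1 mM non-essential amino acids. Cells electroporated with replicon RNA and kept with serially diluted inhibitor.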

**Q.** For `COc1ccc2nc(C)c(O[C@@H]3C[C@H]4C(=O)N[C@]5(C(=O)NS(=O)(=O)C6(C)CC6)C[C@H]5/C=C/CCCCC[C@H](NC(=O)O[C@@H](C)C(F)(F)F)C(=O)N4C3)nc2c1`, which EC50 is on record?
**A.** 0.8 nM

**Q.** For `COc1ccc2nc(C)c(O[C@@H]3C[C@H]4C(=O)N[C@]5(C(=O)NS(=O)(=O)C6(C)CC6)C[C@H]5/C=C/CCCCC[C@H](NC(=O)OC5CC(F)(F)C5)C(=O)N4C3)nc2c1`, which EC50 is on record?
**A.** 0.6 nM

**Q.** How did the EC50 turn out when `COc1ccc2nc(C)c(O[C@@H]3C[C@H]4C(=O)N[C@]5(C(=O)NS(=O)(=O)C6(C)CC6)C[C@H]5/C=C/CCCCC[C@H](NC(=O)O[C@H](C)C5CC5)C(=O)N4C3)nc2c1` was run?
**A.** 0.3 nM

**Q.** `COc1ccc2nc(O[C@@H]3C[C@H]4C(=O)N[C@]5(C(=O)NS(=O)(=O)C6(C)CC6)C[C@H]5/C=C/CCCCC[C@H](NC(=O)OC5(C)CC5)C(=O)N4C3)c(C(F)(F)F)nc2c1` was tested. Which EC50 did it give?
**A.** 5.8 nM

**Q.** Which EC50 does the source give for `COc1ccc2nc(O[C@@H]3C[C@H]4C(=O)N[C@]5(C(=O)NS(=O)(=O)C6(C)CC6)C[C@H]5/C=C/CCCCC[C@H](NC(=O)OC5CC(F)(F)C5)C(=O)N4C3)c(C(F)(F)F)nc2c1` here?
**A.** 3.2 nM

tested on: Hepatitis C virus; assay: Antiviral activity against HCV genotype 1b harboring A156T mutant infected in human Huh7 cells incubated for 96 hrs by luciferase assay; assay type: functional, organism-based, Hepacivirus hominis; details: subtype 1b, Huh-7, 96 h; outline: as §1

**Q.** For `COc1ccc2nc(C)c(O[C@@H]3C[C@H]4C(=O)N[C@]5(C(=O)NS(=O)(=O)C6(C)CC6)C[C@H]5/C=C/CCCCC[C@H](NC(=O)O[C@@H](C)C(F)(F)F)C(=O)N4C3)nc2c1`, which EC50 is on record?
**A.** 8.1 nM

**Q.** For `COc1ccc2nc(C)c(O[C@@H]3C[C@H]4C(=O)N[C@]5(C(=O)NS(=O)(=O)C6(C)CC6)C[C@H]5/C=C/CCCCC[C@H](NC(=O)OC5CC(F)(F)C5)C(=O)N4C3)nc2c1`, which EC50 is on record?
**A.** 5.3 nM

**Q.** `COc1ccc2nc(O[C@@H]3C[C@H]4C(=O)N[C@]5(C(=O)NS(=O)(=O)C6(C)CC6)C[C@H]5/C=C/CCCCC[C@H](NC(=O)OC5C[C@@H]6C[C@@H]6C5)C(=O)N4C3)c(C(F)(F)F)nc2c1` (stereo not given in full) was tested. Which EC50 did it give?
**A.** 70 nM

**Q.** With `COc1ccc2nc(C)c(O[C@@H]3C[C@H]4C(=O)N[C@]5(C(=O)NS(=O)(=O)C6(C)CC6)C[C@H]5/C=C/CCCCC[C@H](NC(=O)O[C@H](C)C5CC5)C(=O)N4C3)nc2c1` as the compound, how does the EC50 read?
**A.** 11 nM

**Q.** With `COc1ccc2nc(O[C@@H]3C[C@H]4C(=O)N[C@]5(C(=O)NS(=O)(=O)C6(C)CC6)C[C@H]5/C=C/CCCCC[C@H](NC(=O)OC5(C)CC5)C(=O)N4C3)c(C(F)(F)F)nc2c1` as the compound, how does the EC50 read?
**A.** 99 nM

**Q.** With `COc1ccc2nc(O[C@@H]3C[C@H]4C(=O)N[C@]5(C(=O)NS(=O)(=O)C6(C)CC6)C[C@H]5/C=C/CCCCC[C@H](NC(=O)OC5CC(F)(F)C5)C(=O)N4C3)c(C(F)(F)F)nc2c1` as the compound, how does the EC50 read?
**A.** 35 nM
